Values after ≈ are worked out from the molar mass of the structure shown. Active and inactive are the calls of the source. No cut-off for these calls is given here.
Legend:
[1] = molecular target: T1, Free fatty acid receptor 1 (Homo sapiens, UniProt O14842); test: Agonist activity at human GPR40 receptor expressed in HEK293 cells assessed as increase in intracellular calcium flux after 2.5 hrs measured over 3 mins by calcium 4 dye-based FLIPR assay relative to linoleic acid; type: functional, cell-based; parameters: Activity: concentration or dose not given beside the values
T1 sequence (O14842 whole entry): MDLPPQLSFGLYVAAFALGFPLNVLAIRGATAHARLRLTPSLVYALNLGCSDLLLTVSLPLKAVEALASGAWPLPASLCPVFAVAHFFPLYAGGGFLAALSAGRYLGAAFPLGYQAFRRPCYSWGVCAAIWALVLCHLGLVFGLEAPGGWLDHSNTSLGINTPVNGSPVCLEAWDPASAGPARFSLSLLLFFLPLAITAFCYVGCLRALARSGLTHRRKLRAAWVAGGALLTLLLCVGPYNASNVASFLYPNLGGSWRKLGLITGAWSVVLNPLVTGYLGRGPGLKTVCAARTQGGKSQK
Outline: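 Human GPR40 calcium flux was read on FLIPR. Percent stimulation is expressed against the response to 100 uM linoleic acid.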

[2] = Drug metabolism in dog hepatocytes assessed as glucuronidation; type: ADME, cell-based, Canis lupus familiaris, Hepatocyte
[3] = Drug metabolism in dog hepatocytes assessed as metabolite-B formation; type: ADME, cell-based, Canis lupus familiaris, Hepatocyte
Rattus norvegicus [4] = test: Toxicity in Zucker fa/fa rat assessed as alteration in food consumption at 1 to 10 mg/kg, po; type: organism-based; details: in vivo
Outline: (§1)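 Male Zucker fa/fa rats, 10 weeks old, given daily oral doses of 1, 3 or 10 mg/kg for 21 days. Body weight and food consumption tracked, with a reference agonist as positive control.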

3T3-L1 = test: Induction of adipogenesis in mouse 3T3L1 cells; type: functional, cell-based
Outline: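 Adipogenesis was assessed in 3T3-L1 cells.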

[5] = AUC (0 to 24 hrs) in Beagle dog at 3 mg/kg, po; type: ADME, organism-based, Canis lupus familiaris; parameters: time < 24 hr, dose 3 mg/kg, route oral; details: in vivo
[6] = molecular target: T1, Free fatty acid receptor 1; test: Agonist activity at human GPR40 receptor expressed in HEK293 cells assessed as increase in intracellular calcium flux after 2.5 hrs measured over 3 mins by calcium 4 dye-based FLIPR assay; type: functional, cell-based
Outline: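 Calcium flux was read by FLIPR in cells carrying recombinant human GPR40. Percent stimulation is relative to the response to 100 µM linoleic acid. EC50 is reported with SEM and n.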

[7] = molecular target: T1, Free fatty acid receptor 1; test: Agonist activity at human GPR40 receptor expressed in HEK293 cells assessed as increase in intracellular calcium flux after 2.5 hrs measured over 3 mins in presence of 0.1% serum albumin by calcium 4 dye-based FLIPR assay; type: functional, cell-based
Cytochrome P450 2C9 = Cytochrome P450 2C9 (Homo sapiens, UniProt P11712); test: Inhibition of human CYP2C9; type: ADME
Chain of Cytochrome P450 2C9 (P11712 whole entry): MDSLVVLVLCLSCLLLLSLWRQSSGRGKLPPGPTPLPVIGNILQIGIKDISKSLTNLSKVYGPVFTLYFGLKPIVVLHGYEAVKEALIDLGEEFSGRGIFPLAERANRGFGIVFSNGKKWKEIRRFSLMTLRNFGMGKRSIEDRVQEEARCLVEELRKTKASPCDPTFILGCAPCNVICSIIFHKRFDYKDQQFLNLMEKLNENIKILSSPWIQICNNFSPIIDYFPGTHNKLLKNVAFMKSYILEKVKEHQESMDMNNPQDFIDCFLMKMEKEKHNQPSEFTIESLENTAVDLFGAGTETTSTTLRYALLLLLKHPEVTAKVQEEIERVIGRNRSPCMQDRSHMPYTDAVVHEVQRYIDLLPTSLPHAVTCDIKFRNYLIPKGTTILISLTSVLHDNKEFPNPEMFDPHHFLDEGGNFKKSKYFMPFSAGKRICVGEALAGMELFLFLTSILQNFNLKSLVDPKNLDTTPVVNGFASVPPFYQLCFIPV

[8] = molecular target: Free fatty acid receptor 1 (Rattus norvegicus) (UniProt Q8K3T4); test: Agonist activity at GPR40 in Sprague-Dawley rat islets assessed as potentiation of glucose-stimulated insulin secretion at 1 to 10 uM in presence of […] glucose by ELISA
Chain of Free fatty acid receptor 1 (Rattus norvegicus) (Q8K3T4 whole entry): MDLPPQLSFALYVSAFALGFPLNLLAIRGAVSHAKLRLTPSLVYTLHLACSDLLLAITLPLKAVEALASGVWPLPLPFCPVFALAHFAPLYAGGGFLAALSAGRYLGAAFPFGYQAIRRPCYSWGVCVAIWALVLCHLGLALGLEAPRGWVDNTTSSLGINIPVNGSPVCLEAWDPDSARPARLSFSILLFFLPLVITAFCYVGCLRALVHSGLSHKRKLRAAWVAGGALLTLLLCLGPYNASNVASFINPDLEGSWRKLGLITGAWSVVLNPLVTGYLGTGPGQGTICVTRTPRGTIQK

[9] = molecular target: T2, Peroxisome proliferator-activated receptor gamma (Homo sapiens) (UniProt P37231); test: Agonist activity at […] human PPARgamma expressed in African green monkey CV1 cells up to 30 uM after 24 hrs by luciferase reporter gene assay; type: cell-based
T2 sequence (whole entry): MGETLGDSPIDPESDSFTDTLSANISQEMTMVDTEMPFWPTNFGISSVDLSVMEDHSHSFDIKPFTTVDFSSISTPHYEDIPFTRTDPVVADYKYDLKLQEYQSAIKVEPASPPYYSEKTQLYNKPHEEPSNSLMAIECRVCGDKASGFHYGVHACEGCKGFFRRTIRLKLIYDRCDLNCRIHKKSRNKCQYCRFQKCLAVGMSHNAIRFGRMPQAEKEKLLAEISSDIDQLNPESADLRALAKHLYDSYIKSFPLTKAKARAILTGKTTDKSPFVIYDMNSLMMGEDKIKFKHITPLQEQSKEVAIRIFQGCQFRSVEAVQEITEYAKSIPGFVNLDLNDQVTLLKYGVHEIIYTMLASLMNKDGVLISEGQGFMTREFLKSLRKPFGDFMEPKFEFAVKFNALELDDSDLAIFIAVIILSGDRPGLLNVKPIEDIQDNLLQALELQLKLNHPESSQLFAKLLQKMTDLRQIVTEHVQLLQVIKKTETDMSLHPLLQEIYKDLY
Outline: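 PPAR alpha, delta and gamma binding and functional activity were each tested at concentrations up to 30 µM.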

[10] = Tmax in Sprague-Dawley rat at 500 mg/kg, po; type: ADME, organism-based; details: in vivo
[11] = molecular target: Free fatty acid receptor 1 (Rattus norvegicus) (UniProt Q8K3T4); test: Agonist activity at rat PK-tagged GPR40 expressed in human U2OS cells assessed as EA-tagged beta-arrestin recruitment after 90 mins in presence of 1 % heat inactivated FBS by beta-galactosidase reporter gene assay relative to untreated control; type: cell-based
[12] = Solubility of the compound in DMSO at pH 7.4 by aqueous precipitation assay; type: physicochemical
Outline: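 DMSO stock diluted into aqueous buffer at pH 7.4 in a precipitation assay. Result reported as the last soluble concentration, upper limit 100 µM.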

[13] = Cmax in Beagle dog at 3 mg/kg, po; type: ADME, organism-based, Canis lupus familiaris; parameters: dose 3 mg/kg, route oral; details: in vivo
[14] = Volume of distribution at steady state in Sprague-Dawley rat at 1 mg/kg, iv; type: ADME, organism-based; details: in vivo, read-out: Vdss
[15] = Clearance in Beagle dog at 1 mg/kg, iv; type: ADME, organism-based, Canis lupus familiaris; details: in vivo
[16] = AUC (0 to 24 hrs) in Beagle dog at 1 mg/kg, iv; type: ADME, organism-based, Canis lupus familiaris; parameters: time < 24 hr, dose 1 mg/kg, route intravenous; details: in vivo
[17] = Half life in Sprague-Dawley rat at 1 mg/kg, po; type: ADME, organism-based; details: in vivo
[18] = Oral bioavailability in Sprague-Dawley rat at 1 mg/kg; type: ADME, organism-based; details: in vivo
Outline: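 Fasted rats given oral doses of 1 mg/kg. […] Bioavailability is calculated against the 1 mg/kg IV group.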

[19] = Metabolic stability in rat microsomes assessed as compound metabolized after 30 mins; type: ADME, Microsome; details: read-out: Drug metabolism
Outline: (§2)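 Compound incubated 30 min with liver microsomes from mouse, rat, dog or human. Percent of compound metabolized recorded, as mean (SEM, n).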

[20] = Metabolic stability in human microsomes assessed as compound metabolized after 30 mins; type: ADME, Microsome; details: read-out: Drug metabolism; outline: as §2
[21] = Tmax in Beagle dog at 100 mg/kg, po; type: ADME, organism-based, Canis lupus familiaris; details: in vivo
Outline: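 Dogs dosed orally at 30, 100 or 300 mg/kg, N = 2 per dose.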

[22] = AUC (0 to 24 hrs) in Beagle dog at 300 mg/kg, po; type: ADME, organism-based, Canis lupus familiaris; parameters: time < 24 hr, dose 300 mg/kg, route oral; details: in vivo
[23] = Intrinsic clearance in human hepatocytes; type: ADME, cell-based, Hepatocyte
[24] = Metabolic stability in mouse microsomes assessed as compound metabolized after 30 mins; type: ADME, Microsome; details: read-out: Drug metabolism; outline: as §2
[25] = Half life in Beagle dog at 3 mg/kg, po; type: ADME, organism-based, Canis lupus familiaris; details: in vivo
[26] = Solubility of the compound in pH 8.1 buffer; type: physicochemical
Rattus norvegicus [27] = test: Toxicity in Zucker fa/fa rat assessed as change in body weight at 1 to 10 mg/kg, po; type: organism-based; details: in vivo; outline: as §1
[28] = Lipophilicity, log P of the compound; type: physicochemical; details: octanol/water
[29] = Dissociation constant, pKa of the compound; type: physicochemical
[30] = molecular target: T1, Free fatty acid receptor 1; test: Agonist activity at human PK-tagged GPR40 expressed in HEK293 cells assessed as EA-tagged beta-arrestin recruitment after 90 mins in presence of 1 % heat inactivated FBS by beta-galactosidase reporter gene assay relative to untreated control; type: cell-based
[31] = Tmax in Sprague-Dawley rat at 100 mg/kg, po; type: ADME, organism-based; details: in vivo
[32] = Cmax in Sprague-Dawley rat at 500 mg/kg, po; type: ADME, organism-based; parameters: dose 500 mg/kg, route oral; details: in vivo
[33] = Cmax in Beagle dog at 30 mg/kg, po; type: ADME, organism-based, Canis lupus familiaris; parameters: dose 30 mg/kg, route oral; details: in vivo
[34] = Tmax in Beagle dog at 3 mg/kg, po; type: ADME, organism-based, Canis lupus familiaris; details: in vivo
Outline: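 Fasted dogs dosed orally at 3 mg/kg. […] Bioavailability is derived relative to the 1 mg/kg IV dose.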

[35] = AUC (0 to 24 hrs) in Sprague-Dawley rat at 1 mg/kg, iv; type: ADME, organism-based; parameters: dose 1 mg/kg, time < 24 hr, route intravenous; details: in vivo
[36] = molecular target: Voltage-gated inwardly rectifying potassium channel KCNH2 (Homo sapiens, UniProt Q12809); test: Inhibition of human ERG at 100 uM
Chain of Voltage-gated inwardly rectifying potassium channel KCNH2 (Q12809 whole entry): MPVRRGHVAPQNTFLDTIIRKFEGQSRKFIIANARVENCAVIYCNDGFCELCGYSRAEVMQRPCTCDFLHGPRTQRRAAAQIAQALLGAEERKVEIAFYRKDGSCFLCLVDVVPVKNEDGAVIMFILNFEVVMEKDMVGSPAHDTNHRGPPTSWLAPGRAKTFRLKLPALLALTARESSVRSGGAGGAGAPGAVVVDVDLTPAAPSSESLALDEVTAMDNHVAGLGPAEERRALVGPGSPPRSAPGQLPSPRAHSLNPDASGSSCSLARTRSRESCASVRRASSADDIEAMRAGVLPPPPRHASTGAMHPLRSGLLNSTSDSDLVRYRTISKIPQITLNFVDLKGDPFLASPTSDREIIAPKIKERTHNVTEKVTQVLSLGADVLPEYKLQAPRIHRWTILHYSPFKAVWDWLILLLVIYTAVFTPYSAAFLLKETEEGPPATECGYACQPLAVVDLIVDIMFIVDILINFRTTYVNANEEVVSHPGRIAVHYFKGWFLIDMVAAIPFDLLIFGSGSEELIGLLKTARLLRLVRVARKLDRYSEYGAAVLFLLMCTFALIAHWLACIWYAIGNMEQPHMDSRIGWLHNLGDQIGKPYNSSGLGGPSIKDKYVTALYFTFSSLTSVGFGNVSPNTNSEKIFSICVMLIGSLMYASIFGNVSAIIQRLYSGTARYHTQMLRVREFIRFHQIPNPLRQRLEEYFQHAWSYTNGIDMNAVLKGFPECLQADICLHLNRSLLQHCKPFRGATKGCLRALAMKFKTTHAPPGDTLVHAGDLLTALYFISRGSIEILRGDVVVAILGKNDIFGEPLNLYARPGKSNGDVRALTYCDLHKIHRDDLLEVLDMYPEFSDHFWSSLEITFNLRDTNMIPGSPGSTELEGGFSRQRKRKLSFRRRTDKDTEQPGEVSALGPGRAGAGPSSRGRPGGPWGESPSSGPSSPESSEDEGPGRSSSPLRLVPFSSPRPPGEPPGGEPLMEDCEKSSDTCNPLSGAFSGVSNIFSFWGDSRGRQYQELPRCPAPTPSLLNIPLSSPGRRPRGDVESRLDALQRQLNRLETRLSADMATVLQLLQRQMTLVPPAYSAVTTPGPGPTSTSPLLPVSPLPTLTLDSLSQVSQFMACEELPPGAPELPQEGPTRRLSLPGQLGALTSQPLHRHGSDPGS

Activity [1]: 54% | Drug metabolism [2]: Metabolite_Detected | Drug metabolism [3]: Metabolite_Detected | AUC(0-t) at 24 h [5]: 52.8 µg·h/mL | EC50 [6]: 11 nM | Activity [7]: Active | IC50 (Cytochrome P450 2C9): > 60000 nM | Activity [8]: inactive | Activity [9]: inactive | Tmax [10]: 6.7 h | %max [11]: 130% | solubility kinetic [12]: > 100 µM | Cmax [13]: 9.9 µg/mL | Vd [14]: 0.33 L/kg | clearance [15]: 0.601 mL/min/kg | AUC(0-t) at 24 h [16]: 27.3 µg·h/mL | half-life [17]: 4.68 h | bioavailability [18]: 93% | metabolised at 0.5 h [19]: 10% | metabolised at 0.5 h [20]: 5% | Tmax [21]: 3 h | AUC(0-t) at 24 h [22]: 4010 µg·h/mL | K [23]: 0.099 h⁻¹ | metabolised at 0.5 h [24]: 7% | half-life [25]: 5.49 h | solubility [26]: 173 µg/mL (≈ 394 µM) | logP [28]: 4.8 | pKa [29]: 4.3 | %max [30]: 124% | Tmax [31]: 5.3 h | Cmax [32]: 281 µg/mL | Cmax [33]: 126 µg/mL | Tmax [34]: 0.67 h | AUC(0-t) at 24 h [35]: 12.7 µg·h/mL
SMILES: CC#C[C@@H](CC(=O)O)c1ccc(OCc2ccc3nc(-c4c(C)cccc4C)nn3c2)cc1
Activity (Rattus norvegicus [4]): Non-Toxic | Activity (3T3-L1): inactive | Activity (Rattus norvegicus [27]): Non-Toxic | inhibition (INH) [36]: Not Active

From ChEMBL document CHEMBL4024777, “Discovery of LY3104607: A Potent and Selective G Protein-Coupled Receptor 40 (GPR40) Agonist with Optimized Pharmacokinetic Properties to Support Once Daily Oral Treatment in Patients with Type 2 Diabetes Mellitus” (J Med Chem, 2018)
